Test results taken from ChEMBL document CHEMBL2429794, “Tuning the antibacterial activity of amphiphilic neamine derivatives and comparison to paromamine homologues” (J Med Chem, 2013).
Converted amounts (≈) assume the structure as drawn.

Tests used:
[1] = Ratio of cytotoxicity against murine J774 cells to antibacterial activity against Pseudomonas aeruginosa PA22 (PT629) expressing MexXY; type: toxicity, cell-based; details: mouse
[2] = Ratio of cytotoxicity against murine J774 cells to antibacterial activity against Pseudomonas aeruginosa F03 expressing AAC6'-2A; type: toxicity, cell-based; details: mouse
[3] = Ratio of cytotoxicity against murine J774 cells to antibacterial activity against Pseudomonas aeruginosa ATCC 27853; type: toxicity, cell-based; details: mouse
[4] = Ratio of cytotoxicity against murine J774 cells to antibacterial activity against vancomycin-resistant Staphylococcus aureus VRS2; type: toxicity, cell-based; details: mouse
[5] = Cytotoxicity against murine J774 cells assessed as cell viability at 10 uM after 24 hrs by MTT assay relative to control; type: cell-based; details: mouse, read-out: Activity
In short: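 Murine J774 macrophages were exposed for 24 h to compounds at 10 μM, then incubated 1 h with 0.2 mg/mL MTT. Viability was read from mitochondrial reduction of MTT to purple formazan, expressed as percent viability, and averaged over three experiments.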

Escherichia coli [6] = test: Antibacterial activity against Escherichia coli L58058.1 expressing ANT2''-1A after 24 hrs by geometric microdilution method; type: functional; details: L58058.1, 24 h
Escherichia coli [7] = test: Antibacterial activity against Escherichia coli PAZ505H8101 expressing AAC6'-1B after 24 hrs by geometric microdilution method; type: functional; details: PAZ505H8101, 24 h
Pseudomonas aeruginosa [8] = test: Antibacterial activity against Pseudomonas aeruginosa PA22 (PT629) expressing MexXY after 24 hrs by geometric microdilution method; type: functional
Pseudomonas aeruginosa [9] = test: Antibacterial activity against Pseudomonas aeruginosa F03 expressing AAC6'-2A after 24 hrs by geometric microdilution method; type: functional; details: F03, 24 h
Pseudomonas aeruginosa [10] = test: Antibacterial activity against Pseudomonas aeruginosa ATCC 27853 after 24 hrs by geometric microdilution method; type: functional; details: ATCC 27853, 24 h
Staphylococcus aureus [11] = test: Antibacterial activity against vancomycin-resistant Staphylococcus aureus VRS2 after 24 hrs by geometric microdilution method; type: functional; details: VRS2, 24 h
In short: (§1)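 Broth cultures were incubated in plates at 37 °C, and growth was read as absorbance at 650 nm after 1, 4, 7 and 24 h. Ampicillin (16 mg/L) was the positive control and DMSO the negative control. Each MIC (μg/mL) is the average of at least three determinations.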

Staphylococcus aureus [12] = test: Antibacterial activity against healthcare-acquired methicillin-resistant Staphylococcus aureus ATCC 33592 after 24 hrs by geometric microdilution method; type: functional; details: ATCC 33592, 24 h; in short: as §1
Staphylococcus aureus [13] = test: Antibacterial activity against Staphylococcus aureus expressing aminoglycoside-[…] after 24 hrs by geometric microdilution method; type: functional; in short: as §1
Staphylococcus aureus [14] = test: Antibacterial activity against Staphylococcus aureus expressing aminoglycoside-3'-O-phosphoryltransferase after 24 hrs by geometric microdilution method; type: functional; in short: as §1
Staphylococcus aureus [15] = test: Antibacterial activity against Staphylococcus aureus expressing aminoglycoside-6'-N-acetyltransferase/2''-O-phosphoryltransferase after 24 hrs by geometric microdilution method; type: functional; in short: as §1
Staphylococcus aureus [16] = test: Antibacterial activity against 14- and 15-membered macrolide-resistant Staphylococcus aureus expressing MsrA efflux pump after 24 hrs by geometric microdilution method; type: functional; in short: as §1
Staphylococcus aureus [17] = test: Antibacterial activity against fluoroquinolone-resistant Staphylococcus aureus 1199B expressing NorA efflux pump after 24 hrs by geometric microdilution method; type: functional; in short: as §1
Escherichia coli [18] = test: microbe, parasite or virus in culture; details: ATCC 25922, 24 h
Staphylococcus aureus [19] = test: microbe, parasite or virus in culture; details: ATCC 25923, 24 h
Klebsiella pneumoniae = test: Antibacterial activity against Klebsiella pneumoniae ATCC 700603 after 24 hrs by geometric microdilution method; type: functional; details: ATCC 700603, 24 h
Acinetobacter lwoffii [20] = test: Antibacterial activity against Acinetobacter lwoffii AI.88-483 expressing APH3'-6A after 24 hrs by geometric microdilution method; type: functional; details: AI.88-483, 24 h
Acinetobacter lwoffii [21] = test: Antibacterial activity against Acinetobacter lwoffii ATCC 17925 after 24 hrs by geometric microdilution method; type: functional; details: ATCC 17925, 24 h
[22] = Ratio of cytotoxicity against murine J774 cells to antibacterial activity against healthcare-acquired methicillin-resistant Staphylococcus aureus ATCC 33592; type: toxicity, cell-based; details: mouse

Row | SMILES | selectivity ratio [4] | viability at 24 h, 10 µM [5] | MIC (Escherichia coli [6]) | MIC (Escherichia coli [7]) | MIC (Pseudomonas aeruginosa [8]) | MIC (Pseudomonas aeruginosa [9]) | MIC (Pseudomonas aeruginosa [10]) | MIC (Staphylococcus aureus [11]) | MIC (Staphylococcus aureus [12]) | MIC (Staphylococcus aureus [13]) | MIC (Staphylococcus aureus [14]) | MIC (Staphylococcus aureus [15]) | MIC (Staphylococcus aureus [16]) | MIC (Staphylococcus aureus [17]) | MIC (Escherichia coli [18]) | MIC (Staphylococcus aureus [19]) | MIC (Klebsiella pneumoniae) | MIC (Acinetobacter lwoffii [20]) | MIC (Acinetobacter lwoffii [21]) | other results
1 | CCCCCCCCCO[C@@H]1[C@@H](N)[C@@H](O[C@H]2[C@H](O)[C@@H](OCCCCCCCCC)[C@H](N)C[C@@H]2N)O[C@H](CN)[C@H]1O | > 5 | 75% | 4 µg/mL (≈ 6.96 µM) | 2 µg/mL (≈ 3.48 µM) | 4 µg/mL (≈ 6.96 µM) | 4 µg/mL (≈ 6.96 µM) | 4 µg/mL (≈ 6.96 µM) | 2 µg/mL (≈ 3.48 µM) | 4 µg/mL (≈ 6.96 µM) | 4 µg/mL (≈ 6.96 µM) | 2 µg/mL (≈ 3.48 µM) | 4 µg/mL (≈ 6.96 µM) | 4 µg/mL (≈ 6.96 µM) | 8 µg/mL (≈ 13.9 µM) | 4 µg/mL (≈ 6.96 µM) | 2 µg/mL (≈ 3.48 µM) |  |  |  | selectivity ratio [1]: 2.5; selectivity ratio [2]: 2.5; selectivity ratio [3]: 2.5
2 | NC[C@H]1O[C@H](O[C@H]2[C@H](O)[C@@H](OCCCCCCc3ccc4ccccc4c3)[C@H](N)C[C@@H]2N)[C@H](N)[C@@H](OCCCCCCc2ccc3ccccc3c2)[C@@H]1O |  | < 50% | 128 µg/mL (≈ 172 µM) | 64 µg/mL (≈ 86.1 µM) | 64 µg/mL (≈ 86.1 µM) | 64 µg/mL (≈ 86.1 µM) | 32 µg/mL (≈ 43.1 µM) | > 128 µg/mL | > 128 µg/mL | > 128 µg/mL | 64 µg/mL (≈ 86.1 µM) | 128 µg/mL (≈ 172 µM) |  | > 128 µg/mL | 128 µg/mL (≈ 172 µM) | 64 µg/mL (≈ 86.1 µM) |  |  |  | 
3 | NC[C@H]1O[C@H](O[C@H]2[C@H](O)[C@@H](OCCCCc3ccc4ccccc4c3)[C@H](N)C[C@@H]2N)[C@H](N)[C@@H](OCCCCc2ccc3ccccc3c2)[C@@H]1O | > 5 | 80% | 8 µg/mL (≈ 11.6 µM) | 4 µg/mL (≈ 5.82 µM) | 8 µg/mL (≈ 11.6 µM) | 8 µg/mL (≈ 11.6 µM) | 4 µg/mL (≈ 5.82 µM) | 2 µg/mL (≈ 2.91 µM) | 2 µg/mL (≈ 2.91 µM) | 1 µg/mL (≈ 1.46 µM) | 1 µg/mL (≈ 1.46 µM) | 2 µg/mL (≈ 2.91 µM) | 0.25 µg/mL (≈ 0.364 µM) | 2 µg/mL (≈ 2.91 µM) | 8 µg/mL (≈ 11.6 µM) | 2 µg/mL (≈ 2.91 µM) | 32 µg/mL (≈ 46.6 µM) | 64 µg/mL (≈ 93.2 µM) | 4 µg/mL (≈ 5.82 µM) | 
4 | NC[C@H]1O[C@H](O[C@H]2[C@H](O)[C@@H](OCCCc3ccc4ccccc4c3)[C@H](N)C[C@@H]2N)[C@H](N)[C@@H](OCCCc2ccc3ccccc3c2)[C@@H]1O | 11 | 90% | 16 µg/mL (≈ 24.3 µM) | 8 µg/mL (≈ 12.1 µM) | 16 µg/mL (≈ 24.3 µM) | 16 µg/mL (≈ 24.3 µM) | 4 µg/mL (≈ 6.07 µM) | 1 µg/mL (≈ 1.52 µM) | 2 µg/mL (≈ 3.04 µM) | 1 µg/mL (≈ 1.52 µM) | 1 µg/mL (≈ 1.52 µM) | 2 µg/mL (≈ 3.04 µM) | 0.5 µg/mL (≈ 0.759 µM) | 2 µg/mL (≈ 3.04 µM) | 16 µg/mL (≈ 24.3 µM) | 2 µg/mL (≈ 3.04 µM) |  |  |  | selectivity ratio [22]: 5.5
5 | CCCCCCO[C@@H]1[C@@H](N)[C@@H](O[C@H]2[C@H](O)[C@@H](OCCCCCC)[C@H](N)C[C@@H]2N)O[C@H](CN)[C@H]1OCCCCCC |  | 40% | 4 µg/mL (≈ 6.96 µM) | 4 µg/mL (≈ 6.96 µM) | 8 µg/mL (≈ 13.9 µM) | 8 µg/mL (≈ 13.9 µM) | 8 µg/mL (≈ 13.9 µM) | 4 µg/mL (≈ 6.96 µM) | 4 µg/mL (≈ 6.96 µM) | 8 µg/mL (≈ 13.9 µM) | 4 µg/mL (≈ 6.96 µM) | 8 µg/mL (≈ 13.9 µM) | 8 µg/mL (≈ 13.9 µM) | 4 µg/mL (≈ 6.96 µM) | 4 µg/mL (≈ 6.96 µM) | 4 µg/mL (≈ 6.96 µM) | 8 µg/mL (≈ 13.9 µM) | 64 µg/mL (≈ 111 µM) | 4 µg/mL (≈ 6.96 µM) | 
